Assay results as given in PubChem BioAssay AID652011 (Sanford-Burnham Center for Chemical Genomics, 2013).
Several values for one entry are separate records, joined by “and”; a condition that tells them apart may be missing. Equal entries are not always repeated.

biological target: Hypoxia-inducible factor 1-alpha (Homo sapiens) (UniProt Q16665); test: HIF reporter inhibition across pancreatic and renal lines – cell-based, luminescence, MIAPaCa-2, 786-0, panel, SAR follow-up (AID 652011); details: MIAPaCa-2/PANC HIF reporter, luciferase luminescence, desferoxamine, overnight, HIF1a, run 1; at 99 µM (top of the series)
Method in brief: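 Reagent: Desferoxamine added before compound | Doses: Compounds from 10 mM and 0.3125 mM stocks, 1% DMSO final | Times: Overnight seeding and compound exposure, 37 °C, 5% CO2, 10-min detection | Measured by: One-Glo luciferase luminescence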

Sequence of Hypoxia-inducible factor 1-alpha (Homo sapiens) (Q16665 whole entry, looked up): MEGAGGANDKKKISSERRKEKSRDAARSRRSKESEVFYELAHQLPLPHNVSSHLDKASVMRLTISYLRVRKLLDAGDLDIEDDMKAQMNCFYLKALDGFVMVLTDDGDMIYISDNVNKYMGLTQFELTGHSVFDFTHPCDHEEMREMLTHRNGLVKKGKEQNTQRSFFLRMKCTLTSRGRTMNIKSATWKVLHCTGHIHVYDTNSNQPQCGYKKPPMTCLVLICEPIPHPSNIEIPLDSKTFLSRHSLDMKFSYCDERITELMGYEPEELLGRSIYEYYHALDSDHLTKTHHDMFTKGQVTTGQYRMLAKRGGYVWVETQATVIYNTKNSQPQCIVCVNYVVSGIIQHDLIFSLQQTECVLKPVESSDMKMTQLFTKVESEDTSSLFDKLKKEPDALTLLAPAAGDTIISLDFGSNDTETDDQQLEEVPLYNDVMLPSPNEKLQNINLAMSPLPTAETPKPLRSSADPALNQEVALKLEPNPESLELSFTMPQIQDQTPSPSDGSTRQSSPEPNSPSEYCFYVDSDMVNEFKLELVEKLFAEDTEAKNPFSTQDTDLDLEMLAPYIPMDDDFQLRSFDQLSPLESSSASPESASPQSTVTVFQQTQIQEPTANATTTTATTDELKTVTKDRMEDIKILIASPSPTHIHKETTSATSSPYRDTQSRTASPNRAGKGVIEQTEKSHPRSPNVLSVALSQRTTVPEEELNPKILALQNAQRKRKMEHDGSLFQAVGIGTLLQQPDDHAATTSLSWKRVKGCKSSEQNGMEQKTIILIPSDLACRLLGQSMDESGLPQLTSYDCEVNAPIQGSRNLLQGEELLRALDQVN

SMILES	inhibition
CCNC(=O)CCc1nc(-c2ccc(OCC)cc2)no1	-79.8%
CCCCc1ccc(-c2noc(CCC(=O)NCC)n2)cc1	-6.32%
CC(C)(C)NC(=O)CCc1nc(-c2ccc(C(C)(C)C)cc2)no1	84.3%
CC(C)(C)c1ccc(-c2noc(CCC(=O)Nc3ccccc3)n2)cc1	43%
CNC(=O)CCc1nc(-c2ccc(OC)cc2)no1	-51.1%
CCc1ccc(-c2noc(CCC(=O)NC(C)(C)C)n2)cc1	-38.3%
CCNC(=O)CCc1nc(-c2cccc(C)c2)no1	-31.4%
CC(C)(C)c1ccc(-c2noc(CCC(=O)N3CCCCC3)n2)cc1	102%
CCC(C)NC(=O)CCc1nc(-c2ccccc2)no1 (stereo not given)	-33.5%
CNC(=O)CCc1nc(-c2ccccc2)no1	-13.3% and 12%
CCc1ccc(-c2noc(CCC(=O)NC(C)CC)n2)cc1 (stereo not given)	-51.7%
CCCCc1ccc(-c2noc(CCC(=O)NC3CC3)n2)cc1	2.18%
COC(=O)CCc1nc(-c2ccc(C(C)(C)C)cc2)no1	92.2%
CCCCc1ccc(-c2noc(CCC(=O)NC(C)CC)n2)cc1 (stereo not given)	29.2%
CCNC(=O)CCc1nc(-c2ccccc2)no1	-39.4%
CCNC(=O)CCc1nc(-c2ccc(C(C)(C)C)cc2)no1	-11.3% and -13.8%
CCCCc1ccc(-c2noc(CCC(=O)NC)n2)cc1	-40.2%
CC(C)(C)c1ccc(-c2noc(CCC(=O)NC3CCCC3)n2)cc1	70.1%
CCNC(=O)CCc1nc(-c2ccc(C(C)C)cc2)no1	-33%
CNC(=O)CCc1nc(-c2ccc(C(C)C)cc2)no1	-38.5%
CCNC(=O)CCc1nc(-c2ccccc2Cl)no1	-17.5%
COc1cccc(NC(=O)CCc2nc(-c3ccc(C(C)(C)C)cc3)no2)c1	74.5%
CC(C)CNC(=O)CCc1nc(-c2ccc(C(C)(C)C)cc2)no1	-21.6%
CN(C)C(=O)CCc1nc(-c2ccc(C(C)(C)C)cc2)no1	-59.6% and -77.5%
COc1ccccc1NC(=O)CCc1nc(-c2ccc(C(C)(C)C)cc2)no1	67.6%
CCOc1ccccc1NC(=O)CCc1nc(-c2ccc(C(C)(C)C)cc2)no1	54.8%
CNC(=O)CCc1nc(-c2ccc(C)cc2)no1	8.42%
CC(C)(C)c1ccc(-c2noc(CCC(=O)NCc3ccco3)n2)cc1	86.8% and 85.5%
CCc1ccc(-c2noc(CCC(=O)NC3CC3)n2)cc1	-66.8%
CCCNC(=O)CCc1nc(-c2ccc(C(C)(C)C)cc2)no1	-1.08%
